Calb FLC = C. albicans growth modulation with fluconazole. C. albicans CaCi-2 (fluconazole-resistant clinical isolate) + fluconazole, Alamar Blue growth, 48 h. growth inhibition, % (no concentration beside the values). hit rate 0.57% among 300,000;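 active = growth inhibition above about 58% in most replicates, limit read from the data, passing the limit was not always enough; inconclusive = exactly half the replicates above a set limit; inactive = most replicates below a set limit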;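 note: all wells also contain fluconazole at 8 µg/ml as a sub-toxic cotreatment; 0% = median of DMSO wells and 100% = median of geldanamycin control wells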
Mdm2 MdmX PPI = human Mdm2/MdmX binding inhibition; SaOS-2 split-luciferase Mdm2/MdmX complementation, luminescence; AID 485346; inhibition, % at 8 µM; hit rate 3% among 330,000;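 active = inhibition of at least 50% at 8 µM in the primary screen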
CSC inhib = blocks cancer stem cells; cancer stem cell-like cells viability, luminescence; inhibition, % at 7.5 µM; hit rate 1.1% among 300,000; in the data active = inhibition above about 75%; inconclusive = no clear call, values can overlap the other calls; tested in HMLE shEcad cells
Beta cell apopt = beta cell apoptosis inhibition | INS-1E cytokine-induced death, ATP luminescence, 48 h; percent of positive-control rescue, neutral wells zero | protection from apoptosis, % (no concentration beside the values) | hit rate 0.8% among 300,000 | AID 435005;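 active = Every replicate reaches about 75%, or at least half do and their mean reaches it too, limit read from the data; inconclusive = At least half of replicates reach the limit but their mean does not; inactive = Under half of replicates reach the limit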;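 note: 0% = cytokine-treated negative control wells and 100% = positive control rescue; higher means more ATP so stronger rescue from cytokine killing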
NLRP3 yeast inh = blocks the NALP3 inflammasome reconstituted in yeast | Yeast reconstituted NLRP3/ASC/caspase-1, beta-gal luminescence, 24 h | inhibition, % at 10 µM | hit rate 0.39% among 330,000 | AID 2825;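 active = inhibition of 50% or more; inactive = inhibition below 50%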;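 note: plate controls were induced DMSO wells for no effect and uninduced yeast grown without galactose for full effect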
T cruzi repl = T. cruzi replication inhibition | AID 1885 | T. cruzi beta-gal in NIH3T3, luminescence, 90 h | inhibition, % (no concentration beside the values) | hit rate 1.4% among 300,000;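 active = mean inhibition across valid replicates above about 55%, limit read from the data; inconclusive = mean below that limit but half or more replicates reach it; inactive = mean below it, under half of replicates reach it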;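 note: signal also drops with host cell toxicity which is not excluded here; 0% = plate median of DMSO wells and 100% = zero luminescence signal; higher percent means less beta-gal luminescence so fewer parasites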
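Assay system: NIH/3T3 host cells with β-galactosidase reporter T. cruzi; input: 5,000 host fibroblasts per well; compound: single 50 nL compound addition per well in DMSO; timing: ≥90 h infection period, 3 h prior cell attachment; measured by: GalScreen β-gal luminescence, detergent lysis, 60 min; evaluation: percent inhibition of parasite-derived β-gal signal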
An asterisk follows results filed as active; ? = inconclusive; · = no result shown. A selection: hits, their analogues and other compounds. The true share with any hit is near 5.3%.

SMILES	Calb FLC	Mdm2 MdmX PPI	CSC inhib	Beta cell apopt	NLRP3 yeast inh	T cruzi repl
Oc1ccc(/C=N/Nc2ncc(Br)cn2)c(O)c1	1.7	-7.3	90.8*	86.9*	20.5	-8.2
COc1ccc(CCC(=O)Nc2nnc(C(C)(C)C)s2)cc1	-1.1	27.8	-10.6	-0.7	7.9	-2.0
COc1cccc(CN2C(=O)C3(C(C#N)=C(N)OC4=C3C(=O)CCC4)c3ccccc32)c1 (stereo not given)	90.5*	-10.9	17.8	·	-0.3	-29.4
Cc1cc(C)n(-c2nc(SCC(=O)O)c3c4c(sc3n2)COC(C)(C)C4)n1	20.2	7.7	12.1	9.5	-11.2	30.6
C/C(=N\N(Cc1ccccc1)c1ccccc1)c1cccnc1	-20.9	-20.1	-17.9	-3.3	13.0	62.3*
CC(C)(C)OC(=O)[C@H](Cc1ccccc1)NC(=O)c1nc[nH]c1C(=O)NCCCCCN	10.0	-4.1	6.9	-5.7	12.4	-1.4
CCCOc1ccc(CSc2nc3ccccc3[nH]2)cc1	14.8	-184.1	24.4	112.3*	14.9	-21.4
COc1cc(/C=C/C(=O)c2ccccc2O)cc(OC)c1OC	1.4	20.9	3.1	6.6	25.4	-44.5
CC(=O)C(=Cc1ccc(C(=O)O)cc1)C(C)=O	-13.7	0.6	-10.9	·	11.8	3.9
CNC(=O)NC(=O)C(C)OC(=O)c1oc2ccccc2c1CSc1ccc(Cl)cc1 (stereo not given)	1.3	28.7	104.0*	-5.2	2.8	14.8
COc1ccc(OCC(=O)NCCNC(=O)c2ccncc2)cc1	-2.3	-5.6	1.0	3.0	2.6	-4.0
CCCc1c(O)nc(SCCN(CC)CC)[nH]c1=O	-16.4	3.3	-11.4	-12.4	8.0	-12.7
O=[N+]([O-])c1ccc(N2CCN(S(=O)(=O)c3ccc(Cl)c(Cl)c3)CC2)cc1NCCN1CCOCC1	0.4	17.4	-0.9	-1.9	17.1	56.2*
COc1cc(CN2CCc3ccccc3C2)ccc1O	-1.5	36.4	22.2	141.8*	14.9	-25.9
COc1ccc(NC(=O)c2cccc(Oc3ccc([N+](=O)[O-])cc3Cl)c2)cc1	-1.6	-5.1	48.4	-0.7	28.5	2.3
CC1CC(C)CN(c2nc(N(C)c3ccccc3)nc(N)c2[N+](=O)[O-])C1 (stereo not given)	12.5	-0.4	10.4	4.2	33.1	24.6
Cc1cc2c(=O)n(Cc3ccco3)c(SCC(=O)NCc3ccco3)nc2s1	14.2	16.0	3.7	-4.1	1.5	7.4
O=[N+]([O-])c1ccc(C(=Nc2cccc3ccccc23)N2CCOCC2)cc1	100.3*	-0.5	0.5	3.3	-6.6	-1.5
Cc1ccc(CN(CC(O)COc2cccc3[nH]cc(C)c23)C(C)(C)C)cc1 (stereo not given)	-26.3	-22.1	75.9*	-2.0	-2.1	31.7
COc1ccc(-n2c(-c3ccc(Br)cc3)c[n+]3c2SC(C)C3)cc1 (stereo not given)	87.7*	39.3	·	·	3.9	89.6*
CCCCOc1ccc(S(=O)(=O)N2CCCCCC2)cc1	-1.6	-2.0	-2.4	-3.6	37.2	6.2
CCOC(=O)/C(=C\C=C\c1ccccc1)NC(=O)c1ccccc1	0.8	-2.7	-6.6	-3.3	31.3	9.2
Cc1cccc(CN2C(=O)[C@H]3Cc4c([nH]c5ccccc45)C(C)(C)N3C2=O)c1	27.3	15.9	3.9	5.2	-4.6	4.4
O=C(Nc1ccccc1N1CCN(c2ccccc2)CC1)c1ccccc1F	-11.0	5.7	49.4	14.9	20.7	32.2
COCCn1c(-c2ccc(Cl)cc2)cnc1SCC(=O)NCCc1ccc(OC)c(OC)c1	19.5	32.8	1.7	-2.7	-8.6	21.7
COc1ccc(CCNC(=O)c2ccc(CN3CCC(Cc4ccccc4)CC3)cc2)cc1OC	-0.6	36.3	25.4	-1.0	12.6	35.4
CCOC(=O)c1c(NC(=O)CSc2nc3ccccc3[nH]2)sc2c1CC(C)(C)NC2(C)C	-4.8	44.1	2.3	5.5	-5.3	42.2
O=C1/C(=C\c2cccnc2)SC(=S)N1C1CCS(=O)(=O)C1 (stereo not given)	90.7*	29.8	36.6	-70.4	41.4	-0.8
